Bioassay records from PubChem.
Mdm2 MdmX PPI = disrupts the human Mdm2-MdmX interaction. O15151+Q00987. SaOS-2 split-luciferase Mdm2/MdmX complementation, luminescence. inhibition, % at 8 µM. actives 3% (n = 330,000). AID 485346;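 active = inhibition of at least 50% at 8 µM in the primary screen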
Target sequence (O15151 whole entry, looked up): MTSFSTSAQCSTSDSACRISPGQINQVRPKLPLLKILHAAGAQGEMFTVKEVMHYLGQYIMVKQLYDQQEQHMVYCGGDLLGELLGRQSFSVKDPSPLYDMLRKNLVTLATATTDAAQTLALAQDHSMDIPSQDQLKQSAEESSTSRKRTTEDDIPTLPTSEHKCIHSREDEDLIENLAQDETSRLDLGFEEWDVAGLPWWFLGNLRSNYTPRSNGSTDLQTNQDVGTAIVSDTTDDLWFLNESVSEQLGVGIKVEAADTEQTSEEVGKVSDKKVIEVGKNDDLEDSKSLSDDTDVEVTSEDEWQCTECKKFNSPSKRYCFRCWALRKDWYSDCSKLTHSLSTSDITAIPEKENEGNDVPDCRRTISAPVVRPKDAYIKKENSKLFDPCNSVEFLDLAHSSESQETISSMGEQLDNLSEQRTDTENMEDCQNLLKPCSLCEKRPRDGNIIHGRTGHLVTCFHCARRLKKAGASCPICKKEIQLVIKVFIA
Target sequence (Q00987 whole entry, looked up): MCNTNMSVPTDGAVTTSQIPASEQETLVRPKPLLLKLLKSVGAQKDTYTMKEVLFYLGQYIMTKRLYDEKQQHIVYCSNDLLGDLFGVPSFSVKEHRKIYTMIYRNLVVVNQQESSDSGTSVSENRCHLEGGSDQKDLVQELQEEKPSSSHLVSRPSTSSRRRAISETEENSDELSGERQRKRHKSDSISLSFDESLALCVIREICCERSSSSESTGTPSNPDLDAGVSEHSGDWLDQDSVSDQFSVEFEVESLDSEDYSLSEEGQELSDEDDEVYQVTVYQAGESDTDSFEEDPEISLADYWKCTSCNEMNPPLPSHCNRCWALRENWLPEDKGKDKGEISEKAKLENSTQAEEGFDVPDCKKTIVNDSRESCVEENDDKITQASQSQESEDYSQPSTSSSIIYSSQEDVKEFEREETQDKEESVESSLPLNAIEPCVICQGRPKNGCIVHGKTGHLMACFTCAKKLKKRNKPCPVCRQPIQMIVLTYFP
T cruzi inh = blocks replication of Trypanosoma cruzi; T. cruzi beta-gal in NIH3T3, luminescence, 90 h; AID 1885; actives 1.4% (n = 300,000); inhibition, % (test concentration not listed);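 active = mean inhibition across valid replicates above about 55%, limit read from the data; inconclusive = mean below that limit but half or more replicates reach it; inactive = mean below it, under half of replicates reach it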;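 also: signal also drops with host cell toxicity which is not excluded here; 0% = plate median of DMSO wells and 100% = zero luminescence signal; higher percent means less beta-gal luminescence so fewer parasites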
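Read-out: Parasite load inhibition, % | Test system: Mouse NIH/3T3 fibroblasts infected with β-gal-expressing T. cruzi Tulahuen C4 | Amount: 5,000 cells/well | Medium: DMEM, 2% fetal bovine serum | Signal: GalScreen β-gal luminescence, detergent lysis, 60 min | Timing: 3 h attach, ≥90 h co-culture | Also added: Tulahuen C4 trypomastigotes, 5000/well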
SKKanGAS inh = SKKanGAS growth inhibition. S. pyogenes SKKanGAS, kanamycin growth, BacTiter-Glo, 6 h. inhibition, % at 7.5 µM. actives 1.3% (n = 300,000). AID 1662;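 active = mean replicate score, as percent of positive control median, at least 50; inconclusive = mean below 50 but one replicate at or above 50; inactive = mean and every replicate below 50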;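 also: strain carries kanamycin resistance gene driven by streptokinase promoter and grows in 40 µg/ml kanamycin; loss of luminescence reflects streptokinase promoter inhibition or plain growth inhibition; 0% = median of DMSO wells and 100% = positive control at its reference dose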
L major viab = reduces viability of Leishmania major promastigotes; resazurin fluorescence viability; inhibition, % at 10 µM; actives 9% (n = 200,000); AID 1063; in the data active = inhibition above about 50%;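 also: promastigotes grown with compound for 44 hours at 28 °C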
Beta apoptosis = beta cell apoptosis inhibition; actives 0.8% (n = 300,000); protection from apoptosis, % (test concentration not listed); INS-1E cytokine-induced death, ATP luminescence, 48 h; percent of positive-control rescue, neutral wells zero;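 active = Every replicate reaches about 75%, or at least half do and their mean reaches it too, limit read from the data; inconclusive = At least half of replicates reach the limit but their mean does not; inactive = Under half of replicates reach the limit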;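 also: 0% = cytokine-treated negative control wells and 100% = positive control rescue; higher means more ATP so stronger rescue from cytokine killing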
CSC inhib = blocks cancer stem cells | cancer stem cell-like cells viability, luminescence | inhibition, % at 7.5 µM | actives 1.1% (n = 300,000); in the data active = inhibition above about 75%; inconclusive = no clear call, values can overlap the other calls; tested in HMLE shEcad cells
Starred values were filed as active, the others as inactive; u = inconclusive; x = not tested or not shown. In the library only some 9.4% were active in any assay of this set; here they are far more common.

SMILES | Mdm2 MdmX PPI | T cruzi inh | SKKanGAS inh | L major viab | Beta apoptosis | CSC inhib
CC(NC(=O)c1ccccc1)c1nc2ccccc2n1Cc1ccccc1F (stereo unspecified) | 31 | 9 | 5 | 53* | -3 | -9
COC(=O)/C(=C1/Oc2ccc(C(C)(C)C)cc2S1)C(F)(F)F | 18 | -34 | -4 | -9 | 6 | 5
Clc1ccc(OCCCN2CCCC2)cc1Cl | -6 | 48 | 1 | 91* | 1 | -2
O=C(Cn1c(=O)c(=O)n(Cc2ccccc2)c2ccc(Cl)cc21)Nc1ccc(F)cc1F | 26 | -11 | -1 | 1 | -4 | 51
CN1CCN(C(=S)c2ccc([N+](=O)[O-])cc2)CC1 | 9 | 11 | 1 | 66* | -3 | x
O=C(Nc1ccc2oc(-c3ccccc3F)nc2c1)c1ncn[nH]1 | -182 | 13 | 11 | 100* | 4 | 28
COc1cccc(OC)c1C(=O)NC(=S)Nc1cc(-c2nc3ccccc3[nH]2)ccc1Cl | 32 | 49 | 37 | 81* | 16 | 35
O=C(Nc1ccc(F)cc1)N1CCN(C(=O)C2CCCO2)CC1 (stereo unspecified) | 14 | -12 | 5 | x | 0 | -1
Cc1cccc2nc(COc3ccc4ccccc4c3Br)cn12 | -237 | -6 | 64* | x | -5 | 27
Cc1cccc(N2CCN(C(=O)c3ccc(N4CCCC4=O)cc3)CC2C)c1 (stereo unspecified) | -4 | 14 | 2 | 2 | 5 | x
O=c1[nH]cnc2c1c(-c1ccccc1)cn2-c1ccccc1 | 19 | 9 | 5 | x | -15 | -5
CCCCCCCC(=O)C(C)C(=O)N(C)[C@H](Cc1ccc(OC)cc1)C(=O)N(C)[C@H](C(N)=O)C(C)C (stereo partly specified) | 0 | x | x | x | x | x
CNC(=O)CSc1cnc2ccccc2n1 | -11 | -2 | -10 | -5 | 0 | -10
COc1cc(OC)cc(C(=O)N[C@H](C(=O)OCC(=O)Nc2ccc(C(N)=O)cc2)C(C)C)c1 | 19 | -22 | 4 | 56* | -2 | -8
COc1ccc2nc(NC(=O)c3cccs3)sc2c1 | -93 | 11 | 8 | x | 18 | 30
COc1cc(NC(=O)c2cc(C)on2)cc(C(=O)Nc2cccc(C(F)(F)F)c2)c1 | 34 | 17 | 10 | x | 38 | 88*
CCN(CC)S(=O)(=O)c1cccc(-c2nnc(SCCCC(=O)c3ccc(F)cc3)o2)c1 | 28 | 60* | 13 | 16 | 17 | -3
CCc1cccc2c(C(=O)C(F)(F)F)cn(CC(=O)N3CCOCC3)c12 | -4 | -3 | -10 | -4 | -1 | -1
COc1ccc2c(c1)CCC(C)N2S(=O)(=O)c1ccc(C2CNC(=O)C2)cc1 (stereo unspecified) | 13 | 8 | -6 | 95* | 4 | -9
Cc1ccc(NC(=O)C2CCN(c3cnccn3)CC2)cc1C | 3 | 64* | -5 | 89* | -1 | 6
COc1ccc(C(CNC(=O)c2ccc(NS(=O)(=O)c3ccc(F)c(C)c3)cc2)N2CCOCC2)cc1 (stereo unspecified) | 26 | -4 | 0 | x | 1 | -6
C=CCNC(=O)Nc1ccc(Br)cc1Cl | 20 | -7 | 0 | -4 | -2 | -2
CCN(Cc1ccccc1)C(=O)C1CCN(CC2CC=CCC2)CC1 (stereo unspecified) | 11 | -4 | -10 | 98* | 3 | 32
COc1ccc(-n2c(COc3cccc4ccccc34)nnc2SCC#N)cc1 | 8 | 26 | 14 | 55* | 7 | -9
O=C(CN1CCC(n2nnc3cc(C(F)(F)F)ccc32)CC1)N1CCc2ccccc21 | 30 | 13 | -3 | 56* | x | x
SMILES | Mdm2 MdmX PPI | T cruzi inh | SKKanGAS inh | L major viab | Beta apoptosis | CSC inhib
CCc1ccc(OCCNC(=O)c2ccccc2SCc2ccc(F)cc2)cc1 | 17 | 57* | 17 | -2 | 3 | 23
CCC1CSC(Nc2ccc(C(=O)/C=C/c3ccc(OC)c(OC)c3)cc2)=N1 (stereo unspecified) | 12 | 3 | 24 | 96* | 19 | -16
CCCCCn1c(NC(=O)c2ccco2)c(S(=O)(=O)c2ccc(C)cc2)c2nc3ccccc3nc21 | 17 | 55* | 27 | -10 | -3 | 71
O=C(CSc1nnc(-c2cccnc2)n1Cc1ccco1)Nc1nc(-c2ccc(F)cc2)cs1 | 35 | -12 | 9 | 73* | 0 | 0
COC(=O)[C@@]1(Cc2ccc(OC)cc2)[C@H]2c3cc(C(=O)N(C)C)n(Cc4ccc(OC(F)(F)F)cc4)c3C[C@H]2CN1C(=O)c1ccccc1 | 16 | 36 | 40 | 50* | 18 | 35
COc1cccc(CNC(=O)CN2CCC(c3nc4ccc(C)cc4[nH]3)CC2)c1 | 13 | 55* | -5 | -3 | x | -5
C/C(=N\NC(=O)c1cccc(Cl)c1)C1C(=O)c2ccccc2C1=O | -15 | 13 | 18 | 97* | 10 | 93*
O=C1CCCC2=C1C(O)(C(F)(F)F)C(=O)N2Cc1ccccc1 (stereo unspecified) | 19 | 41 | 3 | 61* | 2 | -8
CC(C)N=c1scc(-c2ccco2)n1/N=C/c1ccc(O)c(O)c1 | 6 | x | x | 99* | 11 | 99*
COc1ccc(Cl)cc1C(=O)NCCN1CCOCC1 | 3 | -15 | 1 | x | -9 | -1
Nc1ccc(-c2ccc(C(=O)O)s2)cn1 | -5 | -22 | 9 | 0 | 2 | 19
O=C(c1c(F)c(F)c(F)c(F)c1F)N1CCN(Cc2ccc3c(c2)OCO3)CC1 | 23 | -5 | 5 | x | -7 | 5
COc1ccc(NC(=S)NC(=O)/C=C/c2ccco2)cc1 | 0 | 18 | -4 | 0 | -2 | -4
Cc1ccc(C2=NOC(=O)/C2=C\C=C\c2ccccc2)cc1 | x | u | 33 | 100* | x | x
Cc1ccc(/C=C/C(=O)c2ccc(N3CCOCC3)cc2)s1 | -22 | -3 | -9 | -2 | 0 | 8
COc1ccc(C2N(c3ccc(C)cc3)CCN2c2ccc(C)cc2)cc1O | -10 | 2 | 5 | 11 | x | -3
Cn1c(=O)c2c(ncn2CC(COCc2ccc(Cl)cc2)OCc2ccc(Cl)cc2)n(C)c1=O (stereo unspecified) | 20 | 14 | 2 | 100* | 16 | 26
O=C(CCN1CCCCC1)NNC(=O)C12CC3CC(CC(C3)C1)C2 | -3 | 1 | 4 | 6 | -5 | -8
